In ChEMBL document CHEMBL2040734, “Benzothiazoles: search for anticancer agents” (2012):

What was measured:
Type in all cases: functional
UO-31 [1] = assay: Cytotoxicity against human UO31 cells assessed as cell growth at 0.01 uM after 48 hrs by sulforhodamine B assay; conditions: UO-31, 48 h, read-out: Activity
MCF7 = assay: Cytotoxicity against human MCF7 cells assessed as cell growth at 0.01 uM after 48 hrs by sulforhodamine B assay; conditions: MCF7, 48 h, read-out: Activity
T47D [2] = assay: Cytotoxicity against human T47D cells assessed as cell growth at 0.01 uM after 48 hrs by sulforhodamine B assay; conditions: read-out: Activity
SNB-19 = assay: Cytotoxicity against human SNB19 cells assessed as cell growth at 0.1 uM after 48 hrs by sulforhodamine B assay; conditions: SNB-19, 48 h, read-out: Activity
MDA-MB-435 = assay: Cytotoxicity against human MDA-MB-435 cells assessed as cell growth at 0.1 uM after 48 hrs by sulforhodamine B assay; conditions: MDA-MB-435, 48 h, read-out: Activity
IGROV-1 [3] = assay: Cytotoxicity against human IGROV1 cells assessed as cell growth at 0.1 uM after 48 hrs by sulforhodamine B assay; conditions: IGROV-1, 48 h, read-out: Activity
COLO 205 = assay: Cytotoxicity against human COLO205 cells assessed as cell growth at 100 uM after 48 hrs by sulforhodamine B assay; conditions: COLO 205, 48 h, read-out: Activity
Method in brief: (§1)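 NCI-60 five-dose screen. Cells were grown in RPMI 1640 with 5% FBS and 2 mM L-glutamine and preincubated 24 h. Compound (DMSO stock) was tested at 0.01, 0.1, 1, 10 and 100 µM for 48 h at 37 °C. Cells were fixed in situ with cold TCA (final 10%) and stained with 0.4% SRB. A515 was read, and percent growth was calculated against time-zero and control plates.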

UO-31 [4] = assay: Cytotoxicity against human UO31 cells assessed as cell growth at 100 uM after 48 hrs by sulforhodamine B assay; conditions: UO-31, 48 h, read-out: Activity
BT-549 = assay: Cytotoxicity against human BT549 cells assessed as cell growth at 100 uM after 48 hrs by sulforhodamine B assay; conditions: BT-549, 48 h, read-out: Activity; method in brief: as §1
HOP-62 [5] = assay: Cytotoxicity against human HOP62 cells assessed as cell growth at 1 uM after 48 hrs by sulforhodamine B assay; conditions: HOP-62, 48 h, read-out: Activity
Method in brief: (§2)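 Five-dose NCI panel run at 0.01, 0.1, 1, 10 and 100 µM. Cells were in RPMI 1640 with 5% FBS and 2 mM L-glutamine, seeded at 5000–40,000 cells/well and pre-incubated 24 h. Drug was diluted from a DMSO stock into medium with 50 µg/ml gentamicin. Exposure was 48 h at 37 °C, 5% CO2. Cells were fixed with cold TCA and stained with 0.4% SRB, read at 515 nm. Percent growth came from time-zero, control and test absorbances.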

CAKI-1 = assay: Cytotoxicity against human Caki1 cells assessed as cell growth at 1 uM after 48 hrs by sulforhodamine B assay; conditions: CAKI-1, 48 h, read-out: Activity; method in brief: as §1
NCI-H460 [6] = assay: Cytotoxicity against human NCI-H460 cells assessed as cell growth at 10 uM after 48 hrs by sulforhodamine B assay; conditions: NCI-H460, 48 h, read-out: Activity
UACC-62 = assay: Cytotoxicity against human UACC62 cells assessed as cell growth at 10 uM after 48 hrs by sulforhodamine B assay; conditions: UACC-62, 48 h, read-out: Activity
IGROV-1 [7] = assay: Cytotoxicity against human IGROV1 cells assessed as cell growth at 10 uM after 48 hrs by sulforhodamine B assay; conditions: IGROV-1, 48 h, read-out: Activity
RXF 393 = assay: Cytotoxicity against human RXF393 cells assessed as cell growth at 10 uM after 48 hrs by sulforhodamine B assay; conditions: RXF 393, 48 h, read-out: Activity
HOP-62 [8] = assay: Cytotoxicity against human HOP62 cells assessed as cell growth at 100 uM after 48 hrs by sulforhodamine B assay; conditions: HOP-62, 48 h, read-out: Activity; method in brief: as §2
IGROV-1 [9] = assay: Cytotoxicity against human IGROV1 cells assessed as cell growth at 10 '-5 M after 48 hrs by sulforhodamine B assay; conditions: IGROV-1, 48 h, read-out: Activity
OVCAR-5 = assay: Cytotoxicity against human OVCAR5 cells assessed as cell growth at 10 '-5 M after 48 hrs by sulforhodamine B assay; conditions: OVCAR-5, 48 h, read-out: Activity
ACHN = assay: Cytotoxicity against human ACHN cells assessed as cell growth at 10 '-5 M after 48 hrs by sulforhodamine B assay; conditions: read-out: Activity
Method in brief: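 Primary NCI-60 single-dose screen at 10 µM. Cells were grown in RPMI 1640 with 5% FBS and 2 mM L-glutamine and plated 24 h before drug addition. Compound was solubilized in DMSO, then exposed for 48 h at 37 °C under 5% CO2. Cells were TCA-fixed and stained with SRB, and absorbance was read at 515 nm. Growth was expressed relative to time-zero and untreated controls.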

HOP-62 [10] = assay: Growth inhibition of human HOP62 cells after 48 hrs by sulforhodamine B assay; conditions: HOP-62, 48 h; for CC50: read-out: LC50 (the source's name)
Method in brief: (§3)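 Adherent NCI-60 lines were grown in RPMI 1640 with 5% FBS and 2 mM L-glutamine, plated at 5000–40,000 cells/well and preincubated 24 h. They were then exposed to five concentrations (0.01–100 µM, from a DMSO stock) for 48 h at 37 °C, 5% CO2. Cells were fixed with cold TCA (10% final, 60 min, 4 °C) and stained with 0.4% SRB. Dye was solubilized in 10 mM Tris base and A515 read. GI50 was derived from time-zero, control and treated absorbances.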

NCI-H460 [11] = assay: Growth inhibition of human NCI-H460 cells after 48 hrs by sulforhodamine B assay; conditions: NCI-H460, 48 h; method in brief: as §3
SK-OV-3 = assay: Growth inhibition of human SKOV3 cells after 48 hrs by sulforhodamine B assay; conditions: SK-OV-3, 48 h; method in brief: as §3
A498 = assay: Growth inhibition of human A498 cells after 48 hrs by sulforhodamine B assay; conditions: A498, 48 h; for CC50: read-out: LC50 (the source's name)
Method in brief: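 A498 adherent renal cells, plated in RPMI 1640 with 5% FBS and 2 mM L-glutamine, were preincubated for 24 h and then exposed for 48 h at 37 °C to 0.01–100 µM. Fixation was 10% TCA (final) for 60 min at 4 °C, then SRB staining and absorbance at 515 nm. GI50 was derived from (Ti−Tz)/(C−Tz)×100 = 50, using time-zero plates.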

MDA-MB-231 = assay: Growth inhibition of human MDA-MB-231 cells after 48 hrs by sulforhodamine B assay; conditions: MDA-MB-231, 48 h; method in brief: as §3
T47D [12] = assay: Growth inhibition of human T47D cells after 48 hrs by sulforhodamine B assay; method in brief: as §3
SF-268 = assay: Cytotoxicity against human SF268 cells assessed as cell growth at 0.01 uM after 48 hrs by sulforhodamine B assay; conditions: SF-268, 48 h, read-out: Activity

SMILES | growth at 0.01 µM (UO-31 [1]) [%] | growth at 0.01 µM (MCF7) [%] | growth at 0.01 µM (T47D [2]) [%] | growth at 0.1 µM (SNB-19) [%] | growth at 0.1 µM (MDA-MB-435) [%] | growth at 0.1 µM (IGROV-1 [3]) [%] | growth at 100 µM (COLO 205) [%] | growth at 100 µM (UO-31 [4]) [%] | growth at 100 µM (BT-549) [%] | growth at 1 µM (HOP-62 [5]) [%] | growth at 1 µM (CAKI-1) [%] | growth at 10 µM (NCI-H460 [6]) [%] | growth at 10 µM (UACC-62) [%] | growth at 10 µM (IGROV-1 [7]) [%] | growth at 10 µM (RXF 393) [%] | growth at 100 µM (HOP-62 [8]) [%] | growth at 10 µM (IGROV-1 [9]) [%] | growth at 10 µM (OVCAR-5) [%] | growth at 10 µM (ACHN) [%] | GI50 (HOP-62 [10]) [µM] | further results
Cc1ccc2nc(Nc3c(C)cccc3C)sc2c1 | 90 | 90 | 94 | 87 | 86 | 108 | 64 | 80 | 73 | 66 | 39 | 22 | 23 | 42 | 27 | 10 | 49.2 | 65.6 | 52.2 | 3.86 | TGI (HOP-62 [10]): > 100 µM; CC50 (HOP-62 [10]): > 100 µM; LC50 (concentration killing 50% of cells) (NCI-H460 [11]): > 100 µM; TGI (NCI-H460 [11]): > 100 µM; LC50 (SK-OV-3): > 100 µM; TGI (SK-OV-3): > 100 µM; CC50 (A498): > 100 µM; GI50 (MDA-MB-231): 0.528 µM; LC50 (concentration killing 50% of cells) (MDA-MB-231): > 100 µM; TGI (MDA-MB-231): 59.8 µM; GI50 (T47D [12]): 54.8 µM; LC50 (concentration giving 50% net cell kill) (T47D [12]): > 100 µM; TGI (T47D [12]): > 100 µM; growth at 0.01 µM (SF-268): 94%
Clc1cccc(Cl)c1Nc1nc2cccc(Cl)c2s1 | 88 | 90 | 95 | 90 | 87 | 103 | -52 | -62 | -48 | 67 | 18 | -75 | -85 | -55 | -73 | -75 | 3.69 | 1.07 | -18.9 | 1.27 | TGI (HOP-62 [10]): 2.62 µM; CC50 (HOP-62 [10]): 5.38 µM; GI50 (NCI-H460 [11]): 1.32 µM; TGI (NCI-H460 [11]): 2.97 µM; GI50 (SK-OV-3): 1.6 µM; LC50 (SK-OV-3): 5.95 µM; TGI (SK-OV-3): 3.08 µM; GI50 (A498): 0.26 µM; TGI (A498): 1.62 µM; CC50 (A498): 4.16 µM; GI50 (MDA-MB-231): 0.304 µM; LC50 (concentration killing 50% of cells) (MDA-MB-231): 4.06 µM; TGI (MDA-MB-231): 1.42 µM; GI50 (T47D [12]): 0.841 µM; LC50 (concentration giving 50% net cell kill) (T47D [12]): 5.08 µM; TGI (T47D [12]): 2.18 µM; growth at 0.01 µM (SF-268): 98%
